Measured values of several laboratories.
Compare with care: the assays were run in different laboratories. In brackets after ≈: the same amount, converted by molar mass.

c1ccc(-c2nc(N3CCCC3)c3ccccc3n2)nc1  IC50 (Trypanosoma cruzi; parasite growth, imaging; U2OS; intracellular, amastigote): 3.1 µM
CCOC(=O)c1c(NC(=O)c2cc(C(F)(F)F)cc(C(F)(F)F)c2)sc2c1CCN(C(=O)OC(C)(C)C)C2  MIC (Mycobacterium tuberculosis; microbial growth, resazurin; H37RV; 7 days): > 100 µM
CC1=NN(CNc2ccc(C(=O)O)cc2)C(=O)C1=NNn1c(-c2ccccc2)nc2ccccc2c1=O  MIC (Monascus purpureus; microbial growth, broth dilution): 101 µM (≈ 50 µg/mL)
Cc1cc2nccc(-c3cccnc3)c2c(C)c1-c1ccc(CN2CCOCC2)cc1  MIC90 (Mycobacterium tuberculosis; microbial growth; H37RV): 5 µM (≈ 2.05 µg/mL)
CCOC(=O)c1cc(-c2ccccc2)sc1NC(=O)c1cc(C(F)(F)F)cc(C(F)(F)F)c1  MIC (Mycobacterium tuberculosis; microbial growth, resazurin; H37RV): > 200 µM
O=C(N[C@@H](Cc1ccccc1)C(=O)c1nc2ccccc2s1)[C@H](Cc1ccccc1)NC(=O)N1CCOCC1  IC50 (Trypanosoma cruzi; parasite growth; TULAHUEN; intracellular, amastigote): 17.5 µM
COc1ccc(Nc2nc(-c3cccs3)nc3ccccc23)cc1  IC50 (Trypanosoma cruzi; parasite growth, imaging; U2OS; intracellular, amastigote): 5.87 µM
CC1=NN(CNC(=O)c2ccccc2)C(=O)C1=NNn1c(-c2ccccc2)nc2ccccc2c1=O  MIC (Monascus purpureus; microbial growth, broth dilution): 104 µM (≈ 49.8 µg/mL)
Cc1cc2nc(C(=O)N3CCNCC3)cc(-c3ccccc3Cl)c2c(C)c1-c1ccncc1  MIC90 (Mycobacterium tuberculosis; microbial growth; H37RV): 10 µM (≈ 4.57 µg/mL)
O=C(O)c1cn(C2CC2)c2cc(N3CCNCC3)c(F)cc2c1=O  MIC (Monascus purpureus; microbial growth, broth dilution): 6.25 µM (≈ 2.07 µg/mL)
N#Cc1cccc(-c2nc(N3CCC(c4ccccn4)C3)c3ccccc3n2)c1 (centres unmarked)  IC50 (Trypanosoma cruzi; parasite growth, imaging; U2OS; intracellular, amastigote): 6.92 µM
CCOC(=O)c1c(NC(=O)c2c(F)c(F)c(F)c(F)c2F)sc2c1CCN(C(=O)OC(C)(C)C)C2  MIC (Mycobacterium tuberculosis; microbial growth, resazurin; H37RV; 7 days): > 100 µM
Nc1nc(O)c2ncn(COC(CO)CO)c2n1  IC50 (Human betaherpesvirus 5; cytopathic effect; AD169): 0.9 µM
NC(=O)c1cccc(-c2nc(N3CCC(c4ccccn4)C3)c3ccccc3n2)c1 (centres unmarked)  IC50 (Trypanosoma cruzi; parasite growth, imaging; U2OS; intracellular, amastigote): 9.33 µM
CCOC(=O)c1c(NC(=O)c2c(F)c(F)c(F)c(F)c2F)sc2c1CCN(CC)C2  MBC (Mycobacterium tuberculosis; microbial killing; H37RV; 21 days): < 5 µM
CC(C)(Nc1nc(-c2ccccn2)nc2ccccc12)c1ccccn1  IC50 (Trypanosoma cruzi; parasite growth, imaging; U2OS; intracellular, amastigote): 1.4 µM
O=C1NN=C(N=Cc2ccc(O)c(O)c2)C1=NNn1c(-c2ccccc2)nc2ccccc2c1=O  MIC (Monascus purpureus; microbial growth, broth dilution): 53.5 µM (≈ 25 µg/mL)
CCOC(=O)c1c(NC(=O)c2c(F)c(F)c(F)c(F)c2F)sc2c1CCCC2  IC50 (Mycobacterium tuberculosis; microbial growth, resazurin; H37RV): 13 µM
Cc1ccc2nc(-c3ccc(Cl)cc3)cn2c1  EC90 (Trypanosoma cruzi; parasite growth; TULAHUEN; 6 days, intracellular, amastigote): > 5 µM
CCOC(=O)c1c(NC(=O)c2ccccc2)sc2c1CCN(CC)C2  MIC (Mycobacterium tuberculosis; microbial growth, resazurin; H37RV): 279 µM (≈ 100 µg/mL)
c1ccc(C2CCN(c3nc(-c4ccn[nH]4)nc4ccccc34)C2)nc1 (centres unmarked)  IC50 (Trypanosoma cruzi; parasite growth, imaging; U2OS; intracellular, amastigote): 14.3 µM
CCN1CCc2c(sc(N)c2C(=O)NCc2ccccc2OC)C1  MIC (Mycobacterium tuberculosis; microbial growth, resazurin; H37RV): > 200 µM
c1ccc(CNc2nc(-c3ccccn3)nc3ccccc23)cc1  IC50 (Trypanosoma cruzi; parasite growth, imaging; U2OS; intracellular, amastigote): 1.4 µM
